In ChEMBL document CHEMBL2021876, “New pyridobenzoxazepine derivatives derived from 5-(4-methylpiperazin-1-yl)-8-chloro-pyrido[2,3-b][1,5]benzoxazepine (JL13): chemical synthesis and pharmacological evaluation” (J Med Chem, 2012):

Columns and labels:
[1] = In vivo displacement of [3H]Ketanserin from 5HT2A receptor in Sprague-Dawley rat entorhinal cortex at 13.75 mg/kg, ip qd for 28 days by autoradiography relative to control; assay type: functional; conditions: route intraperitoneal
How it was run: (§1)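 Rats (male Sprague-Dawley, N = 8/group) given daily ip injections for 28 days versus vehicle. Brain sections preincubated 1 h RT in 50 mM Tris-HCl pH 7.7, then 1 h RT with 3.0 nM [3H]ketanserin plus 1 μM prazosin and 100 nM tetrabenazine. Nonspecific: 1 μM methysergide. Washes 2 × 30 min ice-cold. Readout fmol/mg tissue as % of control, mean ± SEM.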

Caudate-putamen [2] = assay: In vivo displacement of [3H]Nemonapride from dopamine D4 receptor in Sprague-Dawley rat lateral part of caudate putamen at 13.75 mg/kg, ip qd for 28 days by autoradiography relative to control; assay type: functional; conditions: route intraperitoneal
Caudate-putamen [3] = assay: In vivo displacement of [3H]8-OH-DPAT from 5HT1A receptor in Sprague-Dawley rat lateral part of caudate putamen at 13.75 mg/kg, ip qd for 28 days by autoradiography relative to control; assay type: functional; conditions: route intraperitoneal
How it was run: (§2)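 Male Sprague-Dawley rats (200−225 g, N = 8/group) dosed ip once daily for 28 days, vehicle controls, decapitated; 10 μm frozen coronal sections. Preincubation 1 h RT in 50 mM Tris-HCl pH 7.6, 0.1% ascorbic acid, 4 mM CaCl2, 10 μM pargyline; then 1 h RT with 2.0 nM [3H]8-OH-DPAT. Nonspecific: 1 μM 5-HT. Saturating conditions; binding in fmol/mg tissue, % of control, mean ± SEM.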

Hippocampus [4] = assay: In vivo displacement of [3H]8-OH-DPAT from 5HT1A receptor in Sprague-Dawley rat hippocampus CA1 region at 13.75 mg/kg, ip qd for 28 days by autoradiography relative to control; assay type: functional; conditions: route intraperitoneal; how it was run: as §2
[5] = target: Serotonin 1a (5-HT1a) receptor/Adrenergic receptor alpha-1 (Rattus norvegicus) (UniProt P15823+P23944+P43140+P19327); assay: In vivo displacement of [3H]8-OH-DPAT from 5HT1A receptor in Sprague-Dawley rat entorhinal cortex at 13.75 mg/kg, ip qd for 28 days by autoradiography relative to control; assay type: functional, organism-based; set-up: dose 13.75 mg/kg; how it was run: as §2
[6] = In vivo displacement of [3H]Ketanserin from 5HT2A receptor in Sprague-Dawley rat medial-prefrontal cortex at 13.75 mg/kg, ip qd for 28 days by autoradiography relative to control; assay type: functional; conditions: route intraperitoneal; how it was run: as §1
[7] = In vivo displacement of [3H]Ketanserin from 5HT2A receptor in Sprague-Dawley rat dorsolateral frontal cortex at 13.75 mg/kg, ip qd for 28 days by autoradiography relative to control; assay type: functional; conditions: route intraperitoneal; how it was run: as §1
[8] = In vivo displacement of [3H]Ketanserin from 5HT2A receptor in Sprague-Dawley rat nucleus accumbens at 13.75 mg/kg, ip qd for 28 days by autoradiography relative to control; assay type: functional; conditions: route intraperitoneal; how it was run: as §1
[9] = target: T1, Alpha-2A adrenergic receptor (Homo sapiens, UniProt P08913); assay: Displacement of [3H]-MK-912 from human cloned adrenergic alpha2A receptor expressed in insect Sf9 membranes after 60 mins by liquid scintillation counting; assay type: cell membranes
T1 sequence (P08913 whole entry): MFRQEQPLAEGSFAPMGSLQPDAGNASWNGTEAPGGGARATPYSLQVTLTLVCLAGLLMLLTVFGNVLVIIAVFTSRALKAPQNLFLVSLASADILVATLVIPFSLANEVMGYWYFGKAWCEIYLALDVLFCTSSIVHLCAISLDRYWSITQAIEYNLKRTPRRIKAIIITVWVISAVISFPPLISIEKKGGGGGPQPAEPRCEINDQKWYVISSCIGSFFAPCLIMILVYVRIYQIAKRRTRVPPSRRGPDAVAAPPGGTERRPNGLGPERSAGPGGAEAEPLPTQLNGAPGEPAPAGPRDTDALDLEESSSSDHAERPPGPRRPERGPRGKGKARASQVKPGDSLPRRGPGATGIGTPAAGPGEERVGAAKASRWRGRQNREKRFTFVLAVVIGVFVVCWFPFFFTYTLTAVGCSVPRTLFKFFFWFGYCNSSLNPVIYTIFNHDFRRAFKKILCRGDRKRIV
How it was run: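 Membranes from Sf9 cells expressing cloned human α2A-adrenoceptor. Nonspecific binding defined with 10 μM WB4101. Filtered on GF/C and counted by scintillation.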

[10] = target: 5-hydroxytryptamine receptor 2A (Homo sapiens, UniProt P28223); assay: Displacement of [3H]ketanserin from human recombinant 5HT2A receptor expressed in CHO cells after 60 mins by liquid scintillation counting; assay type: cell-based
5-hydroxytryptamine receptor 2A, sequence (P28223 whole entry): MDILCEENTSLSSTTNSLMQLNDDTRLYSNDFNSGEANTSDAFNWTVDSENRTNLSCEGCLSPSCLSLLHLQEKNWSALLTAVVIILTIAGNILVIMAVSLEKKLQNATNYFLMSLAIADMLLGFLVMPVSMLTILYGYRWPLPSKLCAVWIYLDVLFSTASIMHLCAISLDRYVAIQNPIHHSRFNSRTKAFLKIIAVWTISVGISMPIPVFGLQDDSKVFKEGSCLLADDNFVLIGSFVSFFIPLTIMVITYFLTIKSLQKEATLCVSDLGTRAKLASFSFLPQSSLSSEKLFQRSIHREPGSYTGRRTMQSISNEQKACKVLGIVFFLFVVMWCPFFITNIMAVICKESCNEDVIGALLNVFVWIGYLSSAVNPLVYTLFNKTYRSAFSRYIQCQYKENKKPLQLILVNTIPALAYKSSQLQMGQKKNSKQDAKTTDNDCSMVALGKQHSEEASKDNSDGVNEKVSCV

[11] = target: T2, 5-hydroxytryptamine receptor 1A (Homo sapiens, UniProt P08908); assay: Displacement of [3H]8-OH-DPAT from human recombinant 5HT1A receptor expressed in CHO cells after 60 mins by liquid scintillation counting; assay type: cell-based
T2 sequence (P08908 whole entry): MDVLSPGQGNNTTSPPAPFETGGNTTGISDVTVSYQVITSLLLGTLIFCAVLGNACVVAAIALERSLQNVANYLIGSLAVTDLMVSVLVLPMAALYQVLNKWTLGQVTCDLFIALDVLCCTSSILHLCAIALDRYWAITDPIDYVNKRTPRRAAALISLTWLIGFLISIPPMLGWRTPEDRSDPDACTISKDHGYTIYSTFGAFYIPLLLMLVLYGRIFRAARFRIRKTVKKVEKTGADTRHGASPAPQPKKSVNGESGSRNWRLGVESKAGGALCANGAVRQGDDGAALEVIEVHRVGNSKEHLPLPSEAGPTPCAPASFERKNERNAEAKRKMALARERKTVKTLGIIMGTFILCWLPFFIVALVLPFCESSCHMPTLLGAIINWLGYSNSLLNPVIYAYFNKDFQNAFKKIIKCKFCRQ

Hippocampus [12] = assay: In vivo displacement of [3H]SCH-23390 from dopamine D1 receptor in Sprague-Dawley rat hippocampus at 13.75 mg/kg, ip qd for 28 days by autoradiography relative to control; assay type: functional; conditions: route intraperitoneal
How it was run: (§3)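 Forebrain sections from male Sprague-Dawley rats (N = 8/group) after 28 days of daily ip injections versus vehicle. Incubation 1 h RT in 50 mM Tris-HCl pH 7.4, 120 mM NaCl, 5 mM KCl, 2 mM CaCl2, 1 mM MgCl2 with 1 nM [3H]SCH-23390 and 100 nM ketanserin. Nonspecific: 1 μM cis-flupenthixol. Saturating conditions; fmol/mg tissue, % of control.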

[13] = In vivo displacement of [3H]SCH-23390 from dopamine D1 receptor in Sprague-Dawley rat entorhinal cortex at 13.75 mg/kg, ip qd for 28 days by autoradiography relative to control; assay type: functional; conditions: route intraperitoneal; how it was run: as §3
Caudate-putamen [14] = assay: In vivo displacement of [3H]Nemonapride from dopamine D2 receptor in Sprague-Dawley rat lateral of caudate putamen at 13.75 mg/kg, ip qd for 28 days by autoradiography relative to control; assay type: functional; conditions: route intraperitoneal
How it was run: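 Male Sprague-Dawley rats, N = 8/group, daily ip dosing for 28 days with vehicle controls; cryostat sections (10 μm) preincubated 1 h RT. Incubation 1 h RT in 50 mM Tris-HCl pH 7.4, 120 mM NaCl, 5 mM KCl, 2 mM CaCl2, 1 mM MgCl2 with 1 nM [3H]nemonapride, 0.5 μM DTG, 0.1 μM pindolol. Nonspecific: 10 μM S(−)-sulpiride. Values fmol/mg tissue, % of control.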

Clc1ccc2c(c1)N=C(N1CCNCC1)c1cccnc1O2
inhibition in vivo at 13.75 mg/kg [1]: 90%
inhibition in vivo at 13.75 mg/kg (Caudate-putamen [2]): 152%
inhibition in vivo at 13.75 mg/kg (Caudate-putamen [3]): 95%
inhibition in vivo at 13.75 mg/kg (Hippocampus [4]): 95%
inhibition [5]: 103%
inhibition in vivo at 13.75 mg/kg [6]: 56%
inhibition in vivo at 13.75 mg/kg [7]: 53%
inhibition in vivo at 13.75 mg/kg [8]: 98%
Ki [9]: 0.729 µM
Ki [10]: 0.131 µM
Ki [11]: 0.375 µM
inhibition in vivo at 13.75 mg/kg (Hippocampus [12]): 105%
inhibition in vivo at 13.75 mg/kg [13]: 96%
inhibition in vivo at 13.75 mg/kg (Caudate-putamen [14]): 98%
